Drawing on ChEMBL document CHEMBL4325867, “Synthesis and biological evaluation of novel H6 analogues as drug resistance reversal agents” (Eur J Med Chem, 2019), this text covers Survival, viability and logD for 23 molecules.

In data set [1] the target is ATP-dependent translocase ABCB1 (Homo sapiens, UniProt P08183). In words: Reversal of P-gp-mediated drug resistance in human KBV cells assessed as potentiation of paclitaxel-induced cytotoxicity by measuring cell survival at 5 uM after 72 hrs by MTT assay (reference value: 98 +/- 19%). The class given is cell-based. (Tetrazolium assays rely on reduction of a dye to a coloured formazan, in cell work by metabolically active cells.)
ATP-dependent translocase ABCB1, sequence (P08183 whole entry): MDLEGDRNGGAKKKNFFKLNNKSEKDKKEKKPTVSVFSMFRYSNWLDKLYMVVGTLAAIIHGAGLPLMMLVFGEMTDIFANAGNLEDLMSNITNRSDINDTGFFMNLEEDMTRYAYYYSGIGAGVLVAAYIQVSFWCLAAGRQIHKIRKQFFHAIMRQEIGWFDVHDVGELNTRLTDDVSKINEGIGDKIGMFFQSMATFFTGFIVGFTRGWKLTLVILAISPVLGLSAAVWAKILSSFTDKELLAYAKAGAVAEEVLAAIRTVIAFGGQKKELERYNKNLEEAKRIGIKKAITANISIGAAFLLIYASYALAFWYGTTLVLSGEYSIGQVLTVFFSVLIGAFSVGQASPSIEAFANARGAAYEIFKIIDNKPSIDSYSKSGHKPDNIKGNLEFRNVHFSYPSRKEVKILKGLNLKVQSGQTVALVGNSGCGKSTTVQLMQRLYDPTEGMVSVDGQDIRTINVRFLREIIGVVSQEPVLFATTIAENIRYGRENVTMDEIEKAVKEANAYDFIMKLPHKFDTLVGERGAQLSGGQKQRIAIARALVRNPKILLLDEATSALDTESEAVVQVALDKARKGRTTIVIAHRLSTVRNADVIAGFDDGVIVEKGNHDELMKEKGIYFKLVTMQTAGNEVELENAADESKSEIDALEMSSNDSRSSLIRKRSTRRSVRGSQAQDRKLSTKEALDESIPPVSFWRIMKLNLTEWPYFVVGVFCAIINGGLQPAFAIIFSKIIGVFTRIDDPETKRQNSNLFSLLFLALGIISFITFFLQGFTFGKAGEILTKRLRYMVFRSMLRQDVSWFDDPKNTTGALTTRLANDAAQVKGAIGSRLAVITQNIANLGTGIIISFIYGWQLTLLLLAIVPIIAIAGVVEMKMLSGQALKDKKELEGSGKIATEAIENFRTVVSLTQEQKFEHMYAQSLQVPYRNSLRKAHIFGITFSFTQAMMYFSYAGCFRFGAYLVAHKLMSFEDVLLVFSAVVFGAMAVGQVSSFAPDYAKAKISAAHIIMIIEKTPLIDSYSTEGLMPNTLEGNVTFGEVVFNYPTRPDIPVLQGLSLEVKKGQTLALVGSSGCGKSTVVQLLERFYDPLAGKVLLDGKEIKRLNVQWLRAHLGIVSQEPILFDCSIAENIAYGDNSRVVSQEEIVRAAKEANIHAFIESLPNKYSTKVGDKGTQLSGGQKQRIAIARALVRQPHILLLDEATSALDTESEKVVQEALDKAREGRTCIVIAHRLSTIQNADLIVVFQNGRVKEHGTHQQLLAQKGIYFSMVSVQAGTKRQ

Data set [2] is described as follows: Cytotoxicity against human KBV cells assessed as cell survival at 5 uM after 72 hrs by MTT assay relative to control. The class given is cell-based. Conditions: read-out: Survival. In short, it runs like this:
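KBV cells (RPMI-1640 with 10% heat-inactivated FCS, 37 °C, 5% CO2, log-phase) were seeded in 96-well plates and exposed to compound alone at 5 µM for 72 h. MTT was added and incubated, then DMSO was added. OD was read at 570 nm and survival rate was calculated.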

Data set [3] is described as follows: n-octanol/aqueous buffer solution partition coefficient, log P of the compound at pH 6.8 after 4 hrs by HPLC method. The class given is physicochemical. In short, it runs like this:
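Shake-flask partition between n-octanol and pH 6.8 buffer at a 1:1 ratio, room temperature, shaken 4 h. Compound concentration in each phase measured by HPLC.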

Consider `CC1(C)CC[C@]2(C(=O)On3nnc4ccc(Cl)cc43)CC[C@]3(C)C(=CC[C@@H]4[C@@]5(C)CC[C@H](O)[C@@](C)(CO)[C@@H]5CC[C@]43C)[C@@H]2C1`, for which the Survival in data set [1] is listed as 111%. Besides, the viability at 72 h, 5 µM in data set [2] is 97%. Moreover, the pH-dependent lipophilicity (logD) at 4 h in data set [3] is -0.75.

With `CSCC[C@H](NC(=O)[C@]12CCC(C)(C)C[C@H]1C1=CC[C@@H]3[C@@]4(C)Cc5nccnc5[C@@](C)(CO)[C@@H]4CC[C@@]3(C)[C@]1(C)CC2)C(=O)O`, the Survival in data set [1] worked out at 94%. Moreover, in data set [2], the viability at 72 h, 5 µM came out at 94%. This molecule registered a logD at 4 h in data set [3] of -0.2.

Consider `COC(=O)CCC(=O)NOC(=O)[C@]12CCC(C)(C)C[C@H]1C1=CC[C@@H]3[C@@]4(C)Cc5nccnc5[C@@](C)(CO)[C@@H]4CC[C@@]3(C)[C@]1(C)CC2`, for which the Survival in data set [1] came out at 32%. Besides, the viability at 72 h, 5 µM in data set [2] was found to be 86%. This molecule yielded a logD at 4 h in data set [3] of -1.24.

`CC1(C)CC[C@]2(C(=O)On3nnc4ccc(Cl)cc43)CC[C@]3(C)C(C(=O)C[C@@H]4[C@@]5(C)CCC(=O)[C@@](C)(CO)[C@@H]5CC[C@]43C)[C@@H]2C1` (stereo partly drawn): the Survival in data set [1] is 112%. Besides, the viability at 72 h, 5 µM in data set [2] turned out to be 98%. Further, the logD at 4 h in data set [3] was determined as 0.1.

With `CC1(C)CC[C@]2(C(=O)O)CC[C@]3(C)C(=CC[C@@H]4[C@@]5(C)Cc6nccnc6[C@@](C)(COC(=O)C6CCCCC6C(=O)O)[C@@H]5CC[C@]43C)[C@@H]2C1` (stereo partly drawn), the Survival in data set [1] stood at 100%. For the same molecule, the viability at 72 h, 5 µM in data set [2] was 95%. The logD at 4 h in data set [3] was -0.33.

On to `CC1(C)CC[C@]2(C(=O)N[C@@H](CCC(=O)O)C(=O)O)CC[C@]3(C)C(=CC[C@@H]4[C@@]5(C)Cc6nccnc6[C@@](C)(CO)[C@@H]5CC[C@]43C)[C@@H]2C1`, for which, in data set [1], the Survival was 80%. Besides, the viability at 72 h, 5 µM in data set [2] came to 91%. For the same molecule, the log distribution coefficient (logD) at 4 h in data set [3] is -0.66.

For the molecule `CC1(C)CC[C@]2(C(=O)OCCCCCOC(=O)[C@]34CCC(C)(C)C[C@H]3C3=CC[C@@H]5[C@@]6(C)CC[C@H](O)[C@@](C)(CO)[C@@H]6CC[C@@]5(C)[C@]3(C)CC4)CC[C@]3(C)C(=CC[C@@H]4[C@@]5(C)CC[C@H](O)[C@@](C)(CO)[C@@H]5CC[C@]43C)[C@@H]2C1`, the Survival in data set [1] is 42%. In addition, the viability at 72 h, 5 µM in data set [2] was 123%.

Regarding `CC1(C)CC[C@]2(C(=O)N[C@@H](CO)C(=O)O)CC[C@]3(C)C(=CC[C@@H]4[C@@]5(C)Cc6nccnc6[C@@](C)(CO)[C@@H]5CC[C@]43C)[C@@H]2C1`, the Survival in data set [1] was found to be 76%. Besides, the viability at 72 h, 5 µM in data set [2] turned out to be 102%. In data set [3], the logD at 4 h is -0.11.

Turning to `CC1(C)CC[C@]2(C(=O)O)CC[C@]3(C)C(C(=O)C[C@@H]4[C@@]5(C)CCC(=O)[C@@](C)(CO)[C@@H]5CC[C@]43C)[C@@H]2C1` (stereo partly drawn), the Survival in data set [1] is listed as 104%. Further, the viability at 72 h, 5 µM in data set [2] came out at 102%.

With `CC1(C)CC[C@]2(C(=O)N[C@@H](CC(=O)O)C(=O)O)CC[C@]3(C)C(=CC[C@@H]4[C@@]5(C)Cc6nccnc6[C@@](C)(CO)[C@@H]5CC[C@]43C)[C@@H]2C1`, in data set [1], the Survival turned out to be 81%. In addition, the viability at 72 h, 5 µM in data set [2] is 90%. The same molecule yielded a log distribution coefficient (logD) at 4 h in data set [3] of -0.39.

Regarding `CC1(C)CC[C@]2(C(=O)OCCCOC(=O)[C@]34CCC(C)(C)C[C@H]3C3=CC[C@@H]5[C@@]6(C)CC[C@H](O)[C@@](C)(CO)[C@@H]6CC[C@@]5(C)[C@]3(C)CC4)CC[C@]3(C)C(=CC[C@@H]4[C@@]5(C)CC[C@H](O)[C@@](C)(CO)[C@@H]5CC[C@]43C)[C@@H]2C1`, in data set [1], the Survival is given as 45%. Further, the viability at 72 h, 5 µM in data set [2] came to 107%.

With `CC1(C)CC[C@]2(C(=O)N[C@@H](Cc3ccc(O)cc3)C(=O)O)CC[C@]3(C)C(=CC[C@@H]4[C@@]5(C)Cc6nccnc6[C@@](C)(CO)[C@@H]5CC[C@]43C)[C@@H]2C1`, the Survival in data set [1] is on record as 68%. Besides, the viability at 72 h, 5 µM in data set [2] came out at 76%. In addition, the logD at 4 h in data set [3] was -0.03.

Take `CC1(C)CC[C@]2(C(=O)OCCN)CC[C@]3(C)C(=CC[C@@H]4[C@@]5(C)Cc6nccnc6[C@@](C)(CO)[C@@H]5CC[C@]43C)[C@@H]2C1`: the Survival in data set [1] turned out to be 24%. Moreover, in data set [2], the viability at 72 h, 5 µM is 116%. The molecule further showed a logD at 4 h in data set [3] of 0.36.

For the molecule `CC1(C)CC[C@]2(C(=O)On3nnc4cccnc43)CC[C@]3(C)C(=CC[C@@H]4[C@@]5(C)CC[C@H](O)[C@@](C)(CO)[C@@H]5CC[C@]43C)[C@@H]2C1`, in data set [1], the Survival was found to be 115%. The viability at 72 h, 5 µM in data set [2] turned out to be 94%. Besides, the logD at 4 h in data set [3] is -0.23.

With `CC(C)C[C@H](NC(=O)[C@]12CCC(C)(C)C[C@H]1C1=CC[C@@H]3[C@@]4(C)Cc5nccnc5[C@@](C)(CO)[C@@H]4CC[C@@]3(C)[C@]1(C)CC2)C(=O)O`, in data set [1], the Survival was 76%. Further, the viability at 72 h, 5 µM in data set [2] was 130%. In addition, the logD at 4 h in data set [3] was 0.08.

With `CC1(C)CC[C@]2(C(=O)O)CC[C@]3(C)C(=CC[C@@H]4[C@@]5(C)Cc6nccnc6[C@@](C)(CO)[C@@H]5CC[C@]43C)[C@@H]2C1`, in data set [1], the Survival was found to be 61%. The viability at 72 h, 5 µM in data set [2] came out at 89%. Moreover, the logD at 4 h in data set [3] worked out at 0.24.

Regarding `CC1(C)CC[C@]2(C(=O)OCCCCOC(=O)[C@]34CCC(C)(C)C[C@H]3C3=CC[C@@H]5[C@@]6(C)CC[C@H](O)[C@@](C)(CO)[C@@H]6CC[C@@]5(C)[C@]3(C)CC4)CC[C@]3(C)C(=CC[C@@H]4[C@@]5(C)CC[C@H](O)[C@@](C)(CO)[C@@H]5CC[C@]43C)[C@@H]2C1`, the Survival in data set [1] was 44%. The viability at 72 h, 5 µM in data set [2] came to 92%.

Take `CC1(C)CC[C@]2(C(=O)OCCOC(=O)[C@]34CCC(C)(C)C[C@H]3C3=CC[C@@H]5[C@@]6(C)CC[C@H](O)[C@@](C)(CO)[C@@H]6CC[C@@]5(C)[C@]3(C)CC4)CC[C@]3(C)C(=CC[C@@H]4[C@@]5(C)CC[C@H](O)[C@@](C)(CO)[C@@H]5CC[C@]43C)[C@@H]2C1`: the Survival in data set [1] is 37%. For the same molecule, the viability at 72 h, 5 µM in data set [2] turned out to be 136%.

With `CC(C)[C@H](NC(=O)[C@]12CCC(C)(C)C[C@H]1C1=CC[C@@H]3[C@@]4(C)Cc5nccnc5[C@@](C)(CO)[C@@H]4CC[C@@]3(C)[C@]1(C)CC2)C(=O)O`, the Survival in data set [1] came out at 114%. Further, the viability at 72 h, 5 µM in data set [2] was 83%. This molecule registered a log distribution coefficient (logD) at 4 h in data set [3] of -0.78.

For `C[C@H](NC(=O)[C@]12CCC(C)(C)C[C@H]1C1=CC[C@@H]3[C@@]4(C)Cc5nccnc5[C@@](C)(CO)[C@@H]4CC[C@@]3(C)[C@]1(C)CC2)C(=O)O`, the Survival in data set [1] amounted to 264%. The viability at 72 h, 5 µM in data set [2] is 98%. The logD at 4 h in data set [3] was -1.07.

As to `CC1(C)CC[C@]2(C(=O)O)CC[C@]3(C)C(=CC[C@@H]4[C@@]5(C)CC[C@H](O)[C@@](C)(CO)[C@@H]5CC[C@]43C)[C@@H]2C1` [HEDERAGENIN], the Survival in data set [1] is recorded as 100%.

For the molecule `COc1ccc(CCN(C)CCCC(C#N)(c2ccc(OC)c(OC)c2)C(C)C)cc1OC` (stereo not drawn), in data set [1], the Survival came to 23%.

As to `CC1(C)CC[C@]2(C(=O)n3ccnc3)CC[C@]3(C)C(=CC[C@@H]4[C@@]5(C)CC[C@H](O)[C@@](C)(CO)[C@@H]5CC[C@]43C)[C@@H]2C1`, the log distribution coefficient (logD) at 4 h in data set [3] is -0.4.

What is called logD is the decadic logarithm of the distribution of all forms, ionised or not, between an organic phase and buffer at a given pH.
